# Test system: NF-κB
# Assay: NF-κB activation using THP1-Blue NF-κB cells
# Type: cell-based, human
# Details: Homo sapiens, 20 h, read-out: NF-κB SEAP Compound alone % Activation
# How it was run: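 THP1-Blue NF-κB cells carry a stably integrated NF-κB-inducible SEAP. They were plated at 10^5 cells/well in RPMI with 10% FBS, penicillin, streptomycin and Normocin, then treated for 20 h with 5 μM test compound (0.5% DMSO final), alone or with LPS at 10 ng/mL. Supernatant SEAP was read colorimetrically at 630 nm. Signals were two-point normalized: baseline (vehicle or LPS) 100%, reference hit 200%.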
row,SMILES,activation at 5 µM
1,"Cc1ccccc1-c1csc(NC(=O)c2ccc(S(=O)(=O)N3CCCCC3)cc2)n1 [Compound 12b, 4-(piperidin-1-ylsulfonyl)-N-(4-(o-tolyl)thiazol-2-yl)benzamide]",100%
2,"Cc1cccc(-c2csc(NC(=O)c3ccc(S(=O)(=O)N4CCCCC4)cc3)n2)c1 [Compound 12c, 4-(piperidin-1-ylsulfonyl)-N-(4-(m-tolyl)thiazol-2-yl)benzamide]",100%
3,"Cc1csc(NC(=O)c2ccc(S(=O)(=O)N3CCCCC3)cc2)n1 [Compound 12g, N-(4-methylthiazol-2-yl)-4-(piperidin-1-ylsulfonyl)benzamide]",100%
4,"CCc1csc(NC(=O)c2ccc(S(=O)(=O)N3CCCCC3)cc2)n1 [Compound 12h, N-(4-ethylthiazol-2-yl)-4-(piperidin-1-ylsulfonyl)benzamide]",100%
5,"CCCc1csc(NC(=O)c2ccc(S(=O)(=O)N3CCCCC3)cc2)n1 [Compound 12i, 4-(piperidin-1-ylsulfonyl)-N-(4-propylthiazol-2-yl)benzamide]",100%

# Same assay, conditions: compound alone, 5 μM, 20h
row,SMILES,"NF-κB activity (in words, SAR text to Table 1)"
1,"Cc1ccccc1-c1csc(NC(=O)c2ccc(S(=O)(=O)N3CCCCC3)cc2)n1 [Compound 12b, 4-(piperidin-1-ylsulfonyl)-N-(4-(o-tolyl)thiazol-2-yl)benzamide]",inactive
2,"Cc1cccc(-c2csc(NC(=O)c3ccc(S(=O)(=O)N4CCCCC4)cc3)n2)c1 [Compound 12c, 4-(piperidin-1-ylsulfonyl)-N-(4-(m-tolyl)thiazol-2-yl)benzamide]",inactive
3,"Cc1ccc(Br)cc1-c1csc(NC(=O)c2ccc(S(=O)(=O)N3CCCCC3)cc2)n1 [Compound 12e, N-(4-(5-bromo-2-methylphenyl)thiazol-2-yl)-4-(piperidin-1-ylsulfonyl)benzamide]",active
4,"Cc1ccc(C)c(Cc2csc(NC(=O)c3ccc(S(=O)(=O)N4CCCCC4)cc3)n2)c1 [Compound 12f, N-(4-(2,5-dimethylbenzyl)thiazol-2-yl)-4-(piperidin-1-ylsulfonyl)benzamide]",inactive
5,"Cc1csc(NC(=O)c2ccc(S(=O)(=O)N3CCCCC3)cc2)n1 [Compound 12g, N-(4-methylthiazol-2-yl)-4-(piperidin-1-ylsulfonyl)benzamide]",None of these molecules had any NF-κB activity
6,"CCc1csc(NC(=O)c2ccc(S(=O)(=O)N3CCCCC3)cc2)n1 [Compound 12h, N-(4-ethylthiazol-2-yl)-4-(piperidin-1-ylsulfonyl)benzamide]",None of these molecules had any NF-κB activity
7,"CCCc1csc(NC(=O)c2ccc(S(=O)(=O)N3CCCCC3)cc2)n1 [Compound 12i, 4-(piperidin-1-ylsulfonyl)-N-(4-propylthiazol-2-yl)benzamide]",None of these molecules had any NF-κB activity
8,"CC(C)(C)Cc1csc(NC(=O)c2ccc(S(=O)(=O)N3CCCCC3)cc2)n1 [Compound 12j, N-(4-neopentylthiazol-2-yl)-4-(piperidin-1-ylsulfonyl)benzamide]",None of these molecules had any NF-κB activity
9,"CC(C)(C)c1csc(NC(=O)c2ccc(S(=O)(=O)N3CCCCC3)cc2)n1 [Compound 12k, N-(4-(tert-butyl)thiazol-2-yl)-4-(piperidin-1-ylsulfonyl)benzamide]",None of these molecules had any NF-κB activity
10,"Cc1cccc(-c2csc(NC(=O)c3ccc(S(=O)(=O)N4CCCCC4)cc3)n2)c1C [Compound 12l, N-(4-(2,3-dimethylphenyl)thiazol-2-yl)-4-(piperidin-1-ylsulfonyl)benzamide]",retained activity
11,"Cc1cc(C)cc(-c2csc(NC(=O)c3ccc(S(=O)(=O)N4CCCCC4)cc3)n2)c1 [Compound 12o, N-(4-(3,5-dimethylphenyl)thiazol-2-yl)-4-(piperidin-1-ylsulfonyl)benzamide]",inactive
12,"Cc1cccc(C)c1-c1csc(NC(=O)c2ccc(S(=O)(=O)N3CCCCC3)cc2)n1 [Compound 12p, N-(4-(2,6-dimethylphenyl)thiazol-2-yl)-4-(piperidin-1-ylsulfonyl)benzamide]",retained activity
13,"O=C(Nc1nc(-c2cccc3ccccc23)cs1)c1ccc(S(=O)(=O)N2CCCCC2)cc1 [Compound 12q, N-(4-(naphthalen-1-yl)thiazol-2-yl)-4-(piperidin-1-ylsulfonyl)benzamide]",equally potent
14,"Cc1ccc2c(c1)-c1nc(NC(=O)c3ccc(S(=O)(=O)N4CCCCC4)cc3)sc1C2 [Compound 12r, N-(5-methyl-8H-indeno[1,2-d]thiazol-2-yl)-4-(piperidin-1-ylsulfonyl)benzamide]",weakly active
15,"Cc1ccc2c(c1)-c1nc(NC(=O)c3ccc(S(=O)(=O)N4CCCCC4)cc3)sc1CC2 [Compound 12s, N-(8-methyl-4,5-dihydronaphtho[1,2-d]thiazol-2-yl)-4-(piperidin-1-ylsulfonyl)benzamide]",weakly active
16,"C#Cc1ccc(C)c(-c2csc(NC(=O)c3ccc(S(=O)(=O)N4CCCCC4)cc3)n2)c1 [Compound 12t, N-(4-(5-ethynyl-2-methylphenyl)thiazol-2-yl)-4-(piperidin-1-ylsulfonyl)benzamide]",inactive
17,"CCc1ccc(C)c(-c2csc(NC(=O)c3ccc(S(=O)(=O)N4CCCCC4)cc3)n2)c1 [Compound 12u, N-(4-(5-ethyl-2-methylphenyl)thiazol-2-yl)-4-(piperidin-1-ylsulfonyl)benzamide]",regained the NF-κB activity

row,SMILES,"NF-κB activity (in words, SAR text to Table 1)"
1,"Cc1ccc(C)c(-c2c[nH]c(NC(=O)c3ccc(S(=O)(=O)N4CCCCC4)cc3)n2)c1 [Compound 18a, N-(4-(2,5-dimethylphenyl)-1H-imidazol-2-yl)-4-(piperidin-1-ylsulfonyl)benzamide]",none of these molecules that replaced the thiazole functionality was active
2,"Cc1ccc(C)c(-c2cccc(NC(=O)c3ccc(S(=O)(=O)N4CCCCC4)cc3)n2)c1 [Compound 18b, N-(6-(2,5-dimethylphenyl)pyridin-2-yl)-4-(piperidin-1-ylsulfonyl)benzamide]",none of these molecules that replaced the thiazole functionality was active
3,"Cc1ccc(C)c(-c2ccc(NC(=O)c3ccc(S(=O)(=O)N4CCCCC4)cc3)nc2)c1 [Compound 18c, N-(5-(2,5-dimethylphenyl)pyridin-2-yl)-4-(piperidin-1-ylsulfonyl)benzamide]",none of these molecules that replaced the thiazole functionality was active
4,"Cc1ccc(C)c(-c2ccc(NC(=O)c3ccc(S(=O)(=O)N4CCCCC4)cc3)cn2)c1 [Compound 18d, N-(6-(2,5-dimethylphenyl)pyridin-3-yl)-4-(piperidin-1-ylsulfonyl)benzamide]",none of these molecules that replaced the thiazole functionality was active
5,"Cc1ccc(C)c(-c2cnc(NC(=O)c3ccc(S(=O)(=O)N4CCCCC4)cc3)s2)c1 [Compound 18e, N-(5-(2,5-dimethylphenyl)thiazol-2-yl)-4-(piperidin-1-ylsulfonyl)benzamide]",none of these molecules that replaced the thiazole functionality was active
6,"Cc1ccc(C)c(-c2nnc(NC(=O)c3ccc(S(=O)(=O)N4CCCCC4)cc3)s2)c1 [Compound 18f, N-(5-(2,5-dimethylphenyl)-1,3,4-thiadiazol-2-yl)-4-(piperidin-1-ylsulfonyl)benzamide]",none of these molecules that replaced the thiazole functionality was active
7,"CCN(CC)c1sc(NC(=O)c2ccc(S(=O)(=O)N3CCCCC3)cc2)nc1-c1cc(C)ccc1C [Compound 18g, N-(5-(diethylamino)-4-(2,5-dimethylphenyl)thiazol-2-yl)-4-(piperidin-1-ylsulfonyl)benzamide]",completely inactive
8,"Cc1ccc(C)c(-c2nc(NC(=O)c3ccc(S(=O)(=O)N4CCCCC4)cc3)sc2N2CCCCC2)c1 [Compound 18h, N-(4-(2,5-dimethylphenyl)-5-(piperidin-1-yl)thiazol-2-yl)-4-(piperidin-1-ylsulfonyl)benzamide]",completely inactive
9,"Cc1ccc(C)c(-c2nc(NC(=O)c3ccc(S(=O)(=O)N4CCCCC4)cc3)sc2-c2ccccc2)c1 [Compound 18i, N-(4-(2,5-dimethylphenyl)-5-phenylthiazol-2-yl)-4-(piperidin-1-ylsulfonyl)benzamide]",completely inactive
10,"Cc1ccc(C)c(-c2nc(NC(=O)c3ccc(S(=O)(=O)N4CCCCC4)cc3)sc2-c2ccco2)c1 [Compound 18j, N-(4-(2,5-dimethylphenyl)-5-(furan-2-yl)thiazol-2-yl)-4-(piperidin-1-ylsulfonyl)benzamide]",completely inactive
11,"CCSc1sc(NC(=O)c2ccc(S(=O)(=O)N3CCCCC3)cc2)nc1-c1cc(C)ccc1C [Compound 18k, N-(4-(2,5-dimethylphenyl)-5-(ethylthio)thiazol-2-yl)-4-(piperidin-1-ylsulfonyl)benzamide]",completely inactive
12,"CCOc1sc(NC(=O)c2ccc(S(=O)(=O)N3CCCCC3)cc2)nc1-c1cc(C)ccc1C [Compound 18l, N-(4-(2,5-dimethylphenyl)-5-ethoxythiazol-2-yl)-4-(piperidin-1-ylsulfonyl)benzamide]",partial activity
13,"C#Cc1sc(NC(=O)c2ccc(S(=O)(=O)N3CCCCC3)cc2)nc1-c1cc(C)ccc1C [Compound 18o, N-(4-(2,5-dimethylphenyl)-5-ethynylthiazol-2-yl)-4-(piperidin-1-ylsulfonyl)benzamide]",weak activity
14,"CCC#Cc1sc(NC(=O)c2ccc(S(=O)(=O)N3CCCCC3)cc2)nc1-c1cc(C)ccc1C [Compound 18p, N-(5-(but-1-yn-1-yl)-4-(2,5-dimethylphenyl)thiazol-2-yl)-4-(piperidin-1-ylsulfonyl)benzamide]",very potent
15,"Cc1ccc(C)c(-c2csc(NCc3ccc(S(=O)(=O)N4CCCCC4)cc3)n2)c1 [Compound 34a, 4-(2,5-dimethylphenyl)-N-(4-(piperidin-1-ylsulfonyl)benzyl)thiazol-2-amine]",inactive
16,"Cc1ccc(C)c(-c2csc(N(C)C(=O)c3ccc(S(=O)(=O)N4CCCCC4)cc3)n2)c1 [Compound 34c, N-(4-(2,5-dimethylphenyl)thiazol-2-yl)-N-methyl-4-(piperidin-1-ylsulfonyl)benzamide]",inactive

# Reference: paper PMC8992012 (Bioorganic & medicinal chemistry, 2021)
